# TRPML3 agonist: human TRPML3 channel agonists, primary screen, cell-based, HEK293 TRPML3-YFP, Fluo-8 calcium fluorescence, 3 µM | 100% = the carbachol control signal | 220,000 tested, 0.29% active | activation, % at 3 µM;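 active means activation above its plate's cutoff, the mean activation of the plate's test wells plus 3 SD, cut at about 12% in these data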;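 further: 0% = DMSO only wells and 100% = carbachol wells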
#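 Test system: HEK293 cells stably carrying human TRPML3-YFP; Doses: single dose, 3 µM final nominal compound, 0.3% DMSO final; Schedule: dye loading 1 h 37 °C then 30 min ambient, 125 s read; Technique: Fluo-8 calcium fluorescence; Benchmarks: high control carbachol 87 µM, low control DMSO.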
# OXTR potentiator: human OXTR potentiators, primary screen, fluorescence, CHO-OTR cells, Fluo-8 calcium; activation, % at 3 µM; 320,000 tested, 0.061% active; AID 2445, 2010; Oxytocin receptor (Homo sapiens), P30559; Fluo-8 calcium fluorescence, potentiator mode; 0% = oxytocin EC15, 100% = EC100;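 active means activation above that plate's cutoff, the mean activation of tested compounds plus 3 SD, cut at about 6.6% in these data, passing the limit was not always enough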;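 further: 100% uses oxytocin at 75 nM as the full agonist control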
#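 System: human OTR in CHO cells / Also added: sub-maximal oxytocin, roughly EC15 / Control set: EC15 oxytocin low, 75 nM oxytocin high / Schedule: 6 min compound pre-incubation at room temperature, 100 s kinetic read / Compound: single-point 3.0 µM / Replication: singlicate / Technique: Fluo-8 calcium dye fluorescence / Read-out basis: % activation of max/min ratio relative to oxytocin controls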
# TRPN1 ag: zebrafish TRPN1 channel agonists, primary screen, cell-based, HEK293, calcium fluorescence | 220,000 tested, 0.18% active | transient receptor potential cation channel N1 (TRPN1/NompC), Danio rerio | activation, % at 3 µM | HEK293 zebrafish TRPN1-YFP, Fluo-8 calcium fluorescence; 100% = response to 87 µM carbachol;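 active means activation above its plate's cutoff, the mean activation of test wells on that plate plus 3 SD, cut at about 19% in these data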;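 further: 0% = DMSO alone and 100% = 87 µM carbachol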
#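 Control set: carbachol 87 µM as high control, DMSO as low control; system: HEK293 stable line with zebrafish TRPN1-YFP; read-out: % activation versus carbachol response; detection: intracellular calcium fluorescence with Fluo-8; doses: single test compound dose, 3 µM nominal, 0.3% DMSO; schedule: dye 1 h 37 °C plus 30 min RT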
# OXTR ag: human OXTR agonists, primary screen, fluorescence, CHO-OTR cells, Fluo-8 calcium. activation, % at 3 µM. Fluo-8 calcium fluorescence; normalized: DMSO 0%, oxytocin 100%. 320,000 tested, 0.32% active. AID 2435, 2010. Oxytocin receptor (Homo sapiens), P30559;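 active means activation above the mean of all tested compounds plus 3 SD, cutoff set per screening run, cut at about 20% in these data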;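 further: peak over basal fluorescence ratio from a 100 s FLIPR kinetic read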
# V1R ag counter: agonists of human V1a receptor, primary screen, counter-screen for OXTR agonist project, fluorescence, CHO-V1R cells | Vasopressin V1a receptor (Homo sapiens), P37288 | Fluo-8 calcium fluorescence, agonist mode; 0% DMSO, 100% 3 nM vasopressin | activation, % at 3 µM | 320,000 tested, 0.25% active;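 active means activation above the mean activation of all tested compounds plus 3 SD, per screening run, cut at about 20% in these data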;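 further: signal is peak over basal fluorescence ratio across a 100 second FLIPR read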
# Target sequence (P37288 whole entry, looked up): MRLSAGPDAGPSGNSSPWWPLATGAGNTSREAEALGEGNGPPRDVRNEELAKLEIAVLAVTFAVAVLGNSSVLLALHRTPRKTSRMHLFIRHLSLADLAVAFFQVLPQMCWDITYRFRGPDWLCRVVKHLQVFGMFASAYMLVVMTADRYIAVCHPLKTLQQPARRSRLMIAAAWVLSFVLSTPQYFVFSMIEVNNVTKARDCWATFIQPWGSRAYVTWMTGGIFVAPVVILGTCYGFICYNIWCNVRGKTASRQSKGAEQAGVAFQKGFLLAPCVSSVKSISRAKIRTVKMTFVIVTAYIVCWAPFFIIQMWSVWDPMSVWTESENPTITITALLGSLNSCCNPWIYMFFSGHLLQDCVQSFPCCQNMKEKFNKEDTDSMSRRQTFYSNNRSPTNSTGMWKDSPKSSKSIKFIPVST
# * = called active by the depositor; . = not tested or not shown. Rows were chosen to be rich in hits. Some 0.58% of all compounds tested hit in one or more screens of this group.
SMILES,TRPML3 agonist,OXTR potentiator,TRPN1 ag,OXTR ag,V1R ag counter
CCN(C(=O)CSc1n[nH]c(N)n1)c1cccc2ccccc12,.,-1.0,.,1.1,0.9
O=C1NC(=S)S/C1=C\C=C\c1ccc([N+](=O)[O-])o1,11.0,.,20.9*,.,.
O=C(CCCN=C1NS(=O)(=O)c2ccccc21)OCC(=O)c1ccc(F)cc1,.,-8.8,.,20.3*,23.1*
CCOC(=O)c1ccc(NC(=S)N2CCSC2c2ccc(Cl)cc2)cc1 (configuration not stated),3.1,-11.8,5.2,37.5*,39.0*
CCCCCCCCCCOC(=O)Cn1c(COc2ccccc2)[n+](C)c2ccccc21,.,-14.5,.,26.9*,52.9*
Cc1ccc(NC(N)=S)cc1C,0.8,-6.6,-0.2,-0.2,-1.1
CC(=O)c1ccc(OC(=O)c2ccc(Br)o2)cc1,0.3,-8.6,-1.2,14.7,8.9
O=C(/C=C/c1cccc(O)c1)c1cccnc1,3.6,-1.6,1.0,1.1,0.9
Cc1ccc(C)c(OCCn2cc(/C=C(/C#N)C(=O)NCC3CCCO3)c3ccccc32)c1 (configuration not stated),0.1,5.9,-0.1,2.0,0.1
CCOC(=O)C1CCCN(C2=NC(=O)/C(=C/c3ccc(N(C)C)cc3)S2)C1 (configuration not stated),.,-23.4,.,35.4*,34.2*
Cc1cc(/C=C2\C(=N)N3N=C(c4ccco4)SC3=NC2=O)c(C)n1Cc1ccccc1,0.4,-17.2,5.6,36.1*,54.2*
CC(C)(C)CC(=O)Nc1nnc(C(F)(F)F)s1,0.4,-16.6,0.0,-1.4,-1.0
N=c1n(Cc2ccc(Cl)cc2)c2ccccc2n1CC(O)COc1ccccc1 (configuration not stated),1.2,-13.8,2.2,37.0*,25.4*
O=C(Nc1cccc(Cl)c1)Nc1cccc(Cl)c1,4.8,-22.1,10.4,14.4,9.3
O=C(O)CC(C(=O)O)c1ccc(OCCCCOc2ccc(C(CC(=O)O)C(=O)O)cc2)cc1 (configuration not stated),.,-0.9,.,-0.4,0.2
CCCCCCn1c(=O)[nH]c2nc3cc(N)c(C)cc3nc2c1=O,14.6*,.,42.3*,.,.
C#CCOCCOCCOCCNc1nc(N2CCN(C(=O)CCCCCCCCCCNC(=O)[C@H](CCCCN)n3cc(C)nn3)CC2)nc(N2CCN(C(=O)CCCCCCCCCCNC(=O)[C@@H]([C@H](C)CC)n3cc(CCCCCN)nn3)CC2)n1,.,-12.9,.,3.5,38.2*
O=c1c(O)c(-c2cccs2)oc2ccc(Cl)cc12,51.6*,-13.4,48.8*,63.2*,91.8*
Cc1csc(CNC(=O)C2CCC(=O)N(CCCc3ccccc3)C2)n1 (configuration not stated),.,2.0,.,0.9,-0.2
COc1cc(/C=C2\SC(=S)N(NS(=O)(=O)c3ccccc3)C2=O)ccc1O,16.7*,-8.4,24.9*,23.6*,40.7*
CSc1ccccc1NC(=O)C1=CC(c2cccs2)=NS(=O)(=O)N1C,.,-3.7,.,-0.1,1.5
CN(C)c1ccc(/C=C/C(=O)c2cccnc2)cc1,33.5*,-18.9,42.5*,90.1*,86.0*
COc1ccc2[nH]c3c(NCCC4=CCCCC4)ncnc3c2c1,8.8,.,19.6*,.,.
CC1C/C(=C/c2cccn2C)C(=O)/C(=C/c2cccn2C)C1 (configuration not stated),1.1,-22.9,0.9,58.1*,78.5*
COc1ccccc1N(CC(=O)N1CCN(c2ccccc2)CC1)S(=O)(=O)c1ccc(C)cc1,.,-7.8,.,0.9,3.7
SMILES,TRPML3 agonist,OXTR potentiator,TRPN1 ag,OXTR ag,V1R ag counter
CS(=O)(=O)NCCSc1cc(C(F)(F)F)nc2ccccc12,0.7,-2.2,1.1,-0.2,-0.7
O=C(Nc1cccc([N+](=O)[O-])c1)Nc1cccs1,13.3*,-38.3,19.7*,17.1,9.6
CC(C)=CCC[C@](C)(O[C@@H]1O[C@H](CO[C@@H]2O[C@H](CO)[C@@H](O)[C@H](O)[C@H]2O)[C@@H](O)[C@H](O)[C@H]1O)C1CC[C@]2(C)C1C(=O)CC1[C@@]3(C)CC[C@H](O[C@H]4O[C@@H](CO)[C@H](O)[C@@H](O)[C@@H]4O)C(C)(C)C3CC[C@]12C (some centres not stated),.,-2.3,.,0.8,0.6
CCCOc1ccc(C(=O)NNC(=O)c2cccc(S(=O)(=O)N3CCN(C(C)=O)CC3)c2)cc1OC,.,-3.7,.,0.7,0.3
COc1ccc2noc3c2c1C(=O)c1ccccc1-3,.,-8.8,.,168.8*,221.2*
O=C(Nc1ccccc1C(=O)Nc1nnc(C(F)(F)F)s1)c1ccccc1Cl,13.2*,-14.3,23.0*,9.9,11.7
CCC(C)(C(=O)NC1CCCCC1)N(C(=O)Cc1cccs1)c1ccccc1 (configuration not stated),-1.1,-12.2,-1.3,22.9*,18.4
N=C1/C(=C\c2coc3ccccc3c2=O)C(=O)N=C2SC(c3ccncc3)=NN12,33.7*,-8.3,61.1*,92.2*,98.3*
OC(CNCCc1ccc(C(F)(F)F)cc1)COC(c1ccccc1)c1ccccc1 (configuration not stated),.,-15.3,.,27.3*,35.4*
CC(=O)c1nnn(-c2c(F)cccc2F)c1C,1.1,-1.8,1.8,-1.5,0.0
O=C(CN1C(=O)CSc2ccc(S(=O)(=O)N3CCOCC3)cc21)NCc1ccc(Cl)cc1,.,-9.1,.,0.8,0.1
Cc1cc(C)nc(/N=C(\N)Nc2cccc(OCc3ccccc3)c2)n1,61.2*,-10.1,72.3*,46.1*,49.7*
COc1ccc(OCC(O)Cn2c(=N)n(Cc3ccccc3)c3ccccc32)cc1 (configuration not stated),-1.5,-6.0,-1.1,16.8,11.7
COc1ccc(C(=O)/C=C2\Sc3ccccc3N2C)cc1,-0.9,-5.3,-2.1,-1.3,-0.9
OCCCc1nc2n(n1)C(c1ccccc1)C=C(c1ccc(F)cc1)N2 (configuration not stated),0.0,-6.5,-0.5,-0.5,0.4
O=C(COC(=O)Cc1ccc(Br)cc1)Nc1ccc(Cl)cn1,.,-9.3,.,-0.8,0.7
CCOC(=O)Cc1csc(NC(=O)c2ccc(C)c(S(=O)(=O)N3CCOCC3)c2)n1,.,-7.8,.,6.5,7.0
CCOc1ccccc1N(CC(=O)N1CCOCC1)S(=O)(=O)c1ccc(SC)cc1,198.5*,.,57.5*,.,.
Cc1ccc([N+](=O)[O-])cc1NC(=O)Nc1cccc(F)c1,10.7,.,23.9*,.,.
O=C(C/C=N\OCc1ccc([N+](=O)[O-])cc1)Nc1ccccc1,-0.4,-6.6,-1.0,2.5,3.0
Cc1ccccc1N1C(=O)c2cccc3c(N(C)CCO)ccc(c23)C1=O,17.9*,-15.2,25.8*,24.9*,23.6*
CCCCCCN1C=CC(=C/C=C(\C#N)C(=O)OCC)C=C1,55.2*,-15.5,65.2*,176.9*,149.4*

# Source: PubChem BioAssay (The Scripps Research Institute Molecular Screening Center)
